Assay results as given in ChEMBL document CHEMBL1127852, “Synthesis and antibacterial activity of thiazolopyrazine-incorporated tetracyclic quinolone antibacterial agents. 2” (1994).
In brackets after ≈: the same amount, converted by molar mass.

Key:
Type in all cases: functional
Micrococcus luteus = test: Compound was tested for its minimal inhibitory constant against Gram-positive microorganism Micrococcus luteus ATCC 9341 (MI)
Procedure, shortened: (§1)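 Serial 2-fold agar dilution on Sensitivity Test agar, inoculum approximately 10^6 CFU/mL, incubated 37 °C for 18 h. MIC taken as lowest concentration preventing visible growth. Values are means of duplicate or triplicate experiments.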

Escherichia coli [1] = test: Compound was tested for its minimal inhibitory constant against Gram-negative microorganism Escherichia coli KC-14 (Ec(K)); procedure, shortened: as §1
Escherichia coli [2] = test: Compound was tested for its minimal inhibitory constant against Gram-negative microorganism Escherichia coli NIHJ JC-2 (Ec(N)); procedure, shortened: as §1
Staphylococcus aureus [3] = test: Compound was tested for its minimal inhibitory constant against Gram-positive microorganism Staphylococcus aureus IID 803 (Sa(I)); procedure, shortened: as §1
Klebsiella pneumoniae = test: Compound was tested for its minimal inhibitory constant against Gram-negative microorganism Klebsiella pneumoniae B54 (Kp); procedure, shortened: as §1
Mus musculus [4] = test: Compound was tested for Therapeutic effects on systemic infections on mice by peroral administration; conditions: po
Procedure, shortened: (§2)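 Mouse protection against S. aureus IID 803: groups of five male ddY mice (25–28 g) infected i.p. with 0.5 mL bacterial dilution at 100 or 200 times the 50% lethal dose; compound suspended in 1% aqueous gum arabic, given orally 1 h postinfection. Survival scored after 1 week; ED50 with 95% confidence limits by Weil method.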

Enterococcus faecalis = test: Compound was tested for its minimal inhibitory constant against Gram-positive microorganism Enterococcus faecalis IID682 (Ef); procedure, shortened: as §1
Staphylococcus aureus [5] = test: Compound was tested for its minimal inhibitory constant against Gram-positive microorganism Staphylococcus aureus FDA 209P JC-1 (Sa(F)); procedure, shortened: as §1
Pseudomonas aeruginosa [6] = test: Compound was tested for its minimal inhibitory constant against Gram-negative microorganism Pseudomonas aeruginosa E-2 (Pa(E)); procedure, shortened: as §1
Pseudomonas aeruginosa [7] = test: Compound was tested for its minimal inhibitory constant against Gram-negative microorganism Pseudomonas aeruginosa IFO 3445 (Pa(I)); procedure, shortened: as §1
[8] = test system: Staphylococcus epidermidis; test: Compound was tested for its minimal inhibitory constant against Gram-positive microorganism Staphylococcus epidermidis IAM 1296 (Se); procedure, shortened: as §1
Mus musculus [9] = test: Compound was tested for oral efficacy on systemic infections on mice by peroral administration; procedure, shortened: as §2
Staphylococcus aureus [10] = test: Tested for in vitro for antibacterial activity against 16 clinical isolated of methicillin-resistant Staphylococcus aureus
Procedure, shortened: (§3)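 Serial 2-fold agar dilution in Sensitivity Test agar, following the standard method. Clinical MRSA isolates collected in Japan in 1988 and 1989. Inoculum about 10^6 CFU/mL. Plates incubated at 37 °C for 18 h. MIC taken as the lowest concentration that prevented visible growth.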

Staphylococcus aureus [11] = test: Tested for in vitro for antibacterial activity against 16 clinical isolated of methicillin-resistant Staphylococcus aureus, range of Minimal inhibitory activity value for isolates; procedure, shortened: as §3

| Structure (SMILES) | MIC (Micrococcus luteus) [µg/mL] | MIC (Escherichia coli [1]) [µg/mL] | MIC (Escherichia coli [2]) [µg/mL] | MIC (Staphylococcus aureus [3]) [µg/mL] | MIC (Klebsiella pneumoniae) [µg/mL] | ED50 (Mus musculus [4]) [mg/kg] | MIC (Enterococcus faecalis) [µg/mL] | MIC (Staphylococcus aureus [5]) [µg/mL] | MIC (Pseudomonas aeruginosa [6]) [µg/mL] | MIC (Pseudomonas aeruginosa [7]) [µg/mL] | MIC [8] [µg/mL] | ED50 (Mus musculus [9]) [mg/kg] | MIC50 (Staphylococcus aureus [10]) [µg/mL] | MIC90 (Staphylococcus aureus [10]) [µg/mL] | MIC (Staphylococcus aureus [11]) [µg/mL] | MIC (Staphylococcus aureus [10]) [µg/mL] |
| --- | --- | --- | --- | --- | --- | --- | --- | --- | --- | --- | --- | --- | --- | --- | --- | --- |
| COC[C@H]1CN(c2c(F)cc3c(=O)c(C(=O)O)c4scc5n4c3c2N(C)C5)CCO1 | 0.2 (≈ 0.461 µM) | 0.39 (≈ 0.9 µM) | 0.39 (≈ 0.9 µM) | 0.006 (≈ 0.0138 µM) | 0.39 (≈ 0.9 µM) | 1.25 | 0.2 (≈ 0.461 µM) | 0.025 (≈ 0.0577 µM) | 3.13 (≈ 7.22 µM) | 3.13 (≈ 7.22 µM) | 0.025 (≈ 0.0577 µM) | – | – | – | – | – |
| COC[C@@H]1CN(c2c(F)cc3c(=O)c(C(=O)O)c4scc5n4c3c2N(C)C5)CCO1 | 0.2 (≈ 0.461 µM) | 0.39 (≈ 0.9 µM) | 0.2 (≈ 0.461 µM) | 0.0125 (≈ 0.0288 µM) | 0.78 (≈ 1.8 µM) | 0.82 | 0.2 (≈ 0.461 µM) | 0.025 (≈ 0.0577 µM) | 3.13 (≈ 7.22 µM) | 3.13 (≈ 7.22 µM) | 0.05 (≈ 0.115 µM) | – | – | – | – | – |
| CN1Cc2csc3c(C(=O)O)c(=O)c4cc(F)c(N5CCOC(CO)C5)c1c4n23 (configuration not stated) | 0.2 (≈ 0.477 µM) | 0.1 (≈ 0.238 µM) | 0.1 (≈ 0.238 µM) | 0.006 (≈ 0.0143 µM) | 0.39 (≈ 0.93 µM) | – | 0.1 (≈ 0.238 µM) | 0.0125 (≈ 0.0298 µM) | 1.56 (≈ 3.72 µM) | 1.56 (≈ 3.72 µM) | 0.05 (≈ 0.119 µM) | 5.1 | 0.39 (≈ 0.93 µM) | 0.78 (≈ 1.86 µM) | ≤ 0.006 | – |
| CC1CN(c2c(F)cc3c(=O)c(C(=O)O)c4scc5n4c3c2N(C)C5)CCO1 (configuration not stated) | 0.1 (≈ 0.248 µM) | 0.1 (≈ 0.248 µM) | 0.1 (≈ 0.248 µM) | 0.006 (≈ 0.0149 µM) | 0.39 (≈ 0.967 µM) | – | 0.05 (≈ 0.124 µM) | 0.0125 (≈ 0.031 µM) | 0.78 (≈ 1.93 µM) | 0.78 (≈ 1.93 µM) | 0.0125 (≈ 0.031 µM) | 3.5 | 0.1 (≈ 0.248 µM) | 0.2 (≈ 0.496 µM) | ≤ 0.006 | – |
| CNCC1CN(c2c(F)cc3c(=O)c(C(=O)O)c4scc5n4c3c2N(C)C5)CCO1 (configuration not stated) | 0.78 (≈ 1.8 µM) | 0.2 (≈ 0.462 µM) | 0.2 (≈ 0.462 µM) | 0.05 (≈ 0.116 µM) | 1.56 (≈ 3.61 µM) | – | 0.2 (≈ 0.462 µM) | 0.025 (≈ 0.0578 µM) | 3.13 (≈ 7.24 µM) | 3.13 (≈ 7.24 µM) | 0.1 (≈ 0.231 µM) | – | – | – | – | – |
| CN(C)CC1CN(c2c(F)cc3c(=O)c(C(=O)O)c4scc5n4c3c2N(C)C5)CCO1 (configuration not stated) | 0.2 (≈ 0.448 µM) | 0.2 (≈ 0.448 µM) | 0.39 (≈ 0.873 µM) | 0.025 (≈ 0.056 µM) | 0.39 (≈ 0.873 µM) | – | 0.1 (≈ 0.224 µM) | 0.025 (≈ 0.056 µM) | 6.25 (≈ 14 µM) | 6.25 (≈ 14 µM) | 0.05 (≈ 0.112 µM) | 4.8 | – | – | – | – |
| CN1Cc2csc3c(C(=O)O)c(=O)c4cc(F)c(N5CCOC(CCl)C5)c1c4n23 (configuration not stated) | 0.05 (≈ 0.114 µM) | 0.2 (≈ 0.457 µM) | 0.2 (≈ 0.457 µM) | 0.006 (≈ 0.0137 µM) | 0.39 (≈ 0.891 µM) | – | 0.05 (≈ 0.114 µM) | 0.0125 (≈ 0.0285 µM) | 1.56 (≈ 3.56 µM) | 1.56 (≈ 3.56 µM) | 0.0125 (≈ 0.0285 µM) | – | 0.1 (≈ 0.228 µM) | 0.2 (≈ 0.457 µM) | < 0.006 | – |
| CCC1CN(c2c(F)cc3c(=O)c(C(=O)O)c4scc5n4c3c2N(C)C5)CCO1 (configuration not stated) | 0.2 (≈ 0.479 µM) | 0.39 (≈ 0.934 µM) | 0.39 (≈ 0.934 µM) | 0.025 (≈ 0.0599 µM) | 0.39 (≈ 0.934 µM) | – | 0.1 (≈ 0.24 µM) | 0.025 (≈ 0.0599 µM) | 1.56 (≈ 3.74 µM) | 3.13 (≈ 7.5 µM) | 0.05 (≈ 0.12 µM) | > 12 | – | – | – | – |
| CC1CN(c2c(F)cc3c(=O)c(C(=O)O)c4scc5n4c3c2N(C)C5)CC(C)O1 (configuration not stated) | 0.2 (≈ 0.479 µM) | 0.39 (≈ 0.934 µM) | 0.39 (≈ 0.934 µM) | 0.0125 (≈ 0.0299 µM) | 0.78 (≈ 1.87 µM) | – | 0.2 (≈ 0.479 µM) | 0.0125 (≈ 0.0299 µM) | 3.13 (≈ 7.5 µM) | 3.13 (≈ 7.5 µM) | 0.1 (≈ 0.24 µM) | > 12 | – | – | – | – |
| COCC1CN(c2c(F)cc3c(=O)c(C(=O)O)c4scc5n4c3c2N(C)C5)CCO1 (configuration not stated) | 0.2 (≈ 0.461 µM) | 0.39 (≈ 0.9 µM) | 0.2 (≈ 0.461 µM) | 0.0125 (≈ 0.0288 µM) | 0.78 (≈ 1.8 µM) | 1.09 | 0.2 (≈ 0.461 µM) | 0.025 (≈ 0.0577 µM) | 3.13 (≈ 7.22 µM) | 3.13 (≈ 7.22 µM) | 0.05 (≈ 0.115 µM) | 1.7 | 0.39 (≈ 0.9 µM) | 0.78 (≈ 1.8 µM) | ≤ 0.006 | – |
| CN1Cc2csc3c(C(=O)O)c(=O)c4cc(F)c(N5CCOC(CF)C5)c1c4n23 (configuration not stated) | 0.1 (≈ 0.237 µM) | 0.1 (≈ 0.237 µM) | 0.1 (≈ 0.237 µM) | 0.006 (≈ 0.0142 µM) | 0.2 (≈ 0.475 µM) | – | 0.05 (≈ 0.119 µM) | 0.0125 (≈ 0.0297 µM) | 0.78 (≈ 1.85 µM) | 0.78 (≈ 1.85 µM) | 0.025 (≈ 0.0593 µM) | 1.9 | 0.2 (≈ 0.475 µM) | 0.2 (≈ 0.475 µM) | – | ≤ 0.006 |
| CN1Cc2csc3c(C(=O)O)c(=O)c4cc(F)c(N5CCOCC5)c1c4n23 | 0.1 (≈ 0.257 µM) | 0.1 (≈ 0.257 µM) | 0.1 (≈ 0.257 µM) | 0.006 (≈ 0.0154 µM) | 0.05 (≈ 0.128 µM) | – | 0.05 (≈ 0.128 µM) | 0.006 (≈ 0.0154 µM) | 0.39 (≈ 1 µM) | 0.39 (≈ 1 µM) | 0.025 (≈ 0.0642 µM) | > 12 | 0.2 (≈ 0.514 µM) | 0.2 (≈ 0.514 µM) | – | < 0.006 |
| CC1COc2c(N3CCN(C)CC3)c(F)cc3c(=O)c(C(=O)O)cn1c23 (configuration not stated) [OFLOXACIN] | – | 0.1 (≈ 0.277 µM) | – | – | 0.1 (≈ 0.277 µM) | 14.6 | 1.56 (≈ 4.32 µM) | – | 1.56 (≈ 4.32 µM) | – | – | 11.4 | 6.25 (≈ 17.3 µM) | 50 (≈ 138 µM) | – | – |
